For orientation: Ki means the dissociation constant of the complex between target and ligand, obtained from inhibition or displacement. The low end stands for a stronger hold on the target, the high end for a looser hold on the target. The ED50 is the dose at which the effect has come halfway, by size or by number of responders.

The first assay deals with T1, Adenosine receptor A1 (Rattus norvegicus, UniProt P25099).
T1 sequence (P25099 whole entry): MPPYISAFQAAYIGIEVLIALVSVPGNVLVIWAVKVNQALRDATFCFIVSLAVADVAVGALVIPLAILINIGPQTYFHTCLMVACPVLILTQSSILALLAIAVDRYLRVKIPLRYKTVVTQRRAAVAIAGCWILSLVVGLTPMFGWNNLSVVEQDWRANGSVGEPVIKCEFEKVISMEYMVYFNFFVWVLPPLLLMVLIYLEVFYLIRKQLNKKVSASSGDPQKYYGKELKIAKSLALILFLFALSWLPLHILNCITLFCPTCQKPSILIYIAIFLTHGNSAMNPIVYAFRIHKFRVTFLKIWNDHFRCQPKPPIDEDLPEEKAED
The assay is described as follows: Binding affinity for adenosine A1 receptor in vitro using rat brain membranes. The format is cell membranes.
Conditions: not given
An outline of the steps: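 Whole rat brain membranes, homogenized in 50 mM Tris-HCl pH 7.4 and spun at 1090g then 48000g, pretreated with adenosine deaminase 1 U/mL for 30 min. Nonspecific binding defined with 10 μM PIA. Separated by GF/B filtration and scintillation counted, in triplicate. IC50 from log-logit regression, Ki via Cheng-Prusoff, one experiment.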
The molecule `Cc1ccc(Cn2cc(CCNc3ncnc4c3ncn4C3O[C@H](C(=O)NC4CC4)[C@@H](O)[C@H]3O)c3ccccc32)cc1C` (stereo partly drawn) yielded a Ki of 160 nM.

`CCNC(=O)[C@H]1OC(n2cnc3c(NCCc4cn(Cc5cc(C)ccc5C)c5ccccc45)ncnc32)[C@H](O)[C@@H]1O` (stereo partly drawn): the Ki came out at 160 nM.

Take `O=C(NC1CC1)[C@H]1OC(n2cnc3c(NCCc4cn(Cc5ccc(Cl)c(Cl)c5)c5ccccc45)ncnc32)[C@H](O)[C@@H]1O` (stereo partly drawn): the Ki came out at 140 nM.

`O=C(NC1CC1)[C@H]1OC(n2cnc3c(NCCc4cn(CC5CC5)c5ccccc45)ncnc32)[C@H](O)[C@@H]1O` (stereo partly drawn) yielded a Ki of 67 nM.

Another assay concerns the target T2, Adenosine receptor A1 (Rattus norvegicus) (UniProt P25099).
T2 sequence (whole entry): T1 sequence (P25099 whole entry)
The assay is described as follows: Percent displacement from adenosine A1 receptor at 10e-5 M in rat brain membrane in vitro. The format is cell membranes.
Conditions: not given
`Cc1ccc(Cn2cc(CCNc3ncnc4c3ncn4C3O[C@H](C(=O)NC4CC4)[C@@H](O)[C@H]3O)c3ccccc32)cc1C` (stereo partly drawn): the Displacement is 96%.

Take `CCNC(=O)[C@H]1OC(n2cnc3c(NCCc4cn(Cc5cc(C)ccc5C)c5ccccc45)ncnc32)[C@H](O)[C@@H]1O` (stereo partly drawn): the Displacement worked out at 92%.

`O=C(NC1CC1)[C@H]1OC(n2cnc3c(NCCc4cn(Cc5ccc(Cl)c(Cl)c5)c5ccccc45)ncnc32)[C@H](O)[C@@H]1O` (stereo partly drawn) gave a Displacement of 100%.

`O=C(NC1CC1)[C@H]1OC(n2cnc3c(NCCc4cn(CC5CC5)c5ccccc45)ncnc32)[C@H](O)[C@@H]1O` (stereo partly drawn) gave a Displacement of 97%.

The target in another assay is T2, Adenosine receptor A1 (Rattus norvegicus). The assay is described as follows: Percent displacement from adenosine A1 receptor at 10e-7 M in rat brain membrane in vitro. The format is cell membranes.
Conditions: not given
As for `Cc1ccc(Cn2cc(CCNc3ncnc4c3ncn4C3O[C@H](C(=O)NC4CC4)[C@@H](O)[C@H]3O)c3ccccc32)cc1C` (stereo partly drawn), the Displacement turned out to be 29%.

For `CCNC(=O)[C@H]1OC(n2cnc3c(NCCc4cn(Cc5cc(C)ccc5C)c5ccccc45)ncnc32)[C@H](O)[C@@H]1O` (stereo partly drawn), the Displacement turned out to be 38%.

`O=C(NC1CC1)[C@H]1OC(n2cnc3c(NCCc4cn(Cc5ccc(Cl)c(Cl)c5)c5ccccc45)ncnc32)[C@H](O)[C@@H]1O` (stereo partly drawn) came in with a Displacement of 52%.

`O=C(NC1CC1)[C@H]1OC(n2cnc3c(NCCc4cn(CC5CC5)c5ccccc45)ncnc32)[C@H](O)[C@@H]1O` (stereo partly drawn) registered a Displacement of 45%.

The target of another assay is Adenosine A2 receptor (Rattus norvegicus, UniProt P29276+P30543). The assay is described as follows: Binding affinity for adenosine A2 receptor in vitro using rat striatal membrane. The format is cell membranes.
Conditions: not given
The method in brief:
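Rat striatal membranes in 50 mM Tris-HCl, 10 mM MgCl2, pH 7.7, adenosine deaminase treated (1 U/mL, 30 min). Incubated with [3H]NECA (4 nM, 50 μL) plus 0.11 μM cyclopentyladenosine and competitor for 60 min at 25 °C. Nonspecific binding defined with 5 μM NECA. GF/B filtration, scintillation counting, triplicate. IC50 from log-logit regression, Ki via Cheng-Prusoff, one experiment.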
In turn, `Cc1ccc(Cn2cc(CCNc3ncnc4c3ncn4C3O[C@H](C(=O)NC4CC4)[C@@H](O)[C@H]3O)c3ccccc32)cc1C` (stereo partly drawn) returned a Ki of 820 nM.

The molecule `CCNC(=O)[C@H]1OC(n2cnc3c(NCCc4cn(Cc5cc(C)ccc5C)c5ccccc45)ncnc32)[C@H](O)[C@@H]1O` (stereo partly drawn) yielded a Ki of 660 nM.

Molecule `O=C(NC1CC1)[C@H]1OC(n2cnc3c(NCCc4cn(Cc5ccc(Cl)c(Cl)c5)c5ccccc45)ncnc32)[C@H](O)[C@@H]1O` (stereo partly drawn) displayed a Ki of 1400 nM.

In turn, `O=C(NC1CC1)[C@H]1OC(n2cnc3c(NCCc4cn(CC5CC5)c5ccccc45)ncnc32)[C@H](O)[C@@H]1O` (stereo partly drawn) registered a Ki of 190 nM.

In a further assay the target is T3, Adenosine A2 receptor (Rattus norvegicus) (UniProt P29276+P30543). Briefly: Percent displacement from adenosine A2 receptor at 10e-5 M in rat striatal membrane in vitro. The format is cell membranes.
Conditions: not given
`Cc1ccc(Cn2cc(CCNc3ncnc4c3ncn4C3O[C@H](C(=O)NC4CC4)[C@@H](O)[C@H]3O)c3ccccc32)cc1C` (stereo partly drawn): the Displacement was 83%.

For the molecule `CCNC(=O)[C@H]1OC(n2cnc3c(NCCc4cn(Cc5cc(C)ccc5C)c5ccccc45)ncnc32)[C@H](O)[C@@H]1O` (stereo partly drawn), the Displacement was 86%.

For the molecule `O=C(NC1CC1)[C@H]1OC(n2cnc3c(NCCc4cn(Cc5ccc(Cl)c(Cl)c5)c5ccccc45)ncnc32)[C@H](O)[C@@H]1O` (stereo partly drawn), the Displacement turned out to be 81%.

The molecule `O=C(NC1CC1)[C@H]1OC(n2cnc3c(NCCc4cn(CC5CC5)c5ccccc45)ncnc32)[C@H](O)[C@@H]1O` (stereo partly drawn) yielded a Displacement of 87%.

The target in another assay is T3, Adenosine A2 receptor (Rattus norvegicus). The assay is described as follows: Percent displacement from adenosine A2 receptor at 10e-7 M in rat striatal membrane in vitro. The format is cell membranes. As to conditions: Striatum.
Molecule `Cc1ccc(Cn2cc(CCNc3ncnc4c3ncn4C3O[C@H](C(=O)NC4CC4)[C@@H](O)[C@H]3O)c3ccccc32)cc1C` (stereo partly drawn) had a Displacement of 13%.

`CCNC(=O)[C@H]1OC(n2cnc3c(NCCc4cn(Cc5cc(C)ccc5C)c5ccccc45)ncnc32)[C@H](O)[C@@H]1O` (stereo partly drawn) gave a Displacement of 12%.

In the case of `O=C(NC1CC1)[C@H]1OC(n2cnc3c(NCCc4cn(Cc5ccc(Cl)c(Cl)c5)c5ccccc45)ncnc32)[C@H](O)[C@@H]1O` (stereo partly drawn), the Displacement amounted to 24%.

Molecule `O=C(NC1CC1)[C@H]1OC(n2cnc3c(NCCc4cn(CC5CC5)c5ccccc45)ncnc32)[C@H](O)[C@@H]1O` (stereo partly drawn) came in with a Displacement of 25%.

A further assay concerns Mus musculus. Briefly: Effective dose of compound for phenylbenzoquinone-Induced writhing in mice after peroral administration expressed as analgesic activity; Not dose dependent. The format is functional. As to conditions: po. An outline of the steps: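 Mice dosed orally (0.5 mL/20 g); 1 h later given 0.02% phenylbenzoquinone in hydroalcoholic solution ip (0.20-0.24 mL). Writhings and stretches counted from minute 5 to minute 10. Six animals per group. Inhibition taken against the control mean; ED50 (50% decrease) by linear regression.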
(In writhing tests, fewer writhes than in controls are read as antinociception.)
The molecule `Cc1ccc(Cn2cc(CCNc3ncnc4c3ncn4C3O[C@H](C(=O)NC4CC4)[C@@H](O)[C@H]3O)c3ccccc32)cc1C` (stereo partly drawn) showed an ED50 of more than 30 mg/kg.

The molecule `CCNC(=O)[C@H]1OC(n2cnc3c(NCCc4cn(Cc5cc(C)ccc5C)c5ccccc45)ncnc32)[C@H](O)[C@@H]1O` (stereo partly drawn) gave an ED50 of less than 2 mg/kg.

Turning to `O=C(NC1CC1)[C@H]1OC(n2cnc3c(NCCc4cn(Cc5ccc(Cl)c(Cl)c5)c5ccccc45)ncnc32)[C@H](O)[C@@H]1O` (stereo partly drawn), the ED50 was more than 30 mg/kg.

In turn, `O=C(NC1CC1)[C@H]1OC(n2cnc3c(NCCc4cn(CC5CC5)c5ccccc45)ncnc32)[C@H](O)[C@@H]1O` (stereo partly drawn) displayed an ED50 of more than 10 mg/kg.
